Data taken from ChEMBL document CHEMBL1139333, “Search for new pharmacophores for antimalarial activity. Part I: synthesis and antimalarial activity of new 2-methyl-6-ureido-4-quinolinamides” (Bioorg Med Chem, 2009).
In brackets after ≈: the same amount, converted by molar mass.

Assays:
[1] = Selectivity index, ratio of CC50 for african green monkey (Cercopithecus aethiops) Vero cells to IC50 for Plasmodium falciparum 3D7; format: functional
[2] = system: Plasmodium yoelii; experiment: Antimalarial activity as parasitaemia after 28 days against chloroquine-resistant Plasmodium yoelii N67 infected Swiss mice (Mus musculus) at 50 mg/kg peroral dose over 7 days; format: functional; conditions: route oral
[3] = system: Escherichia coli; experiment: Antibacterial activity against Escherichia coli after 24 hrs by NCCLS method; format: functional
How it was run: (§1)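 Bacteria grown on nutrient agar at 37 °C for 24 h, then suspended in normal saline with 0.05% Tween 20 at about […] cells/mL (0.5 McFarland). MIC by NCCLS broth microdilution in Mueller Hinton broth with twofold serial dilutions. Compounds were dissolved in DMSO at 1 mg/mL (stock). Growth, drug and blank controls were included.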

[4] = system: Enterococcus faecalis; experiment: Antibacterial activity against Streptococcus faecalis after 24 hrs by NCCLS method; format: functional; how it was run: as §1
[5] = system: Pseudomonas aeruginosa; experiment: Antibacterial activity against Pseudomonas aeruginosa after 24 hrs by NCCLS method; format: functional; how it was run: as §1
[6] = system: Klebsiella pneumoniae; experiment: Antibacterial activity against Klebsiella pneumoniae after 24 hrs by NCCLS method; format: functional; how it was run: as §1
[7] = system: Plasmodium falciparum; experiment: Antimalarial effect as schizonticidal activity against chloroquine-sensitive Plasmodium falciparum 3D7 after 40 hrs; conditions: 3D7, 40 h
[8] = system: Staphylococcus aureus; experiment: Antibacterial activity against Staphylococcus aureus after 24 hrs by NCCLS method; format: functional; how it was run: as §1
[9] = system: Plasmodium yoelii; experiment: Antimalarial activity as parasitaemia after 28 days against chloroquine-resistant Plasmodium yoelii N67 infected Swiss mice (Mus musculus) at 50 mg/kg peroral dose over 4 days; format: functional; conditions: route oral
How it was run: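 Swiss mice (25 g, either sex, n=5) infected on day 0 with 1 × 10⁶ P. yoelii N67 chloroquine-resistant parasitized cells. Test compounds were given orally as an aqueous suspension at 50 mg/kg from day 0 to 3; vehicle controls were run alongside. Parasitaemia was counted on tail-vein thin smears on days 4, 7, 14, 21 and 28, or until death.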

[10] = system: Plasmodium falciparum; experiment: Antimalarial activity against chloroquine-sensitive Plasmodium falciparum 3D7 infected erythrocytes after 72 hrs by MSF assay; conditions: 3D7, 72 h
[11] = system: Plasmodium yoelii nigeriensis; experiment: Antimalarial activity as parasitaemia against Plasmodium yoelii nigeriensis MDR infected Swiss mice (Mus musculus) at 100 mg/kg peroral dose over 4 days; conditions: route oral
[12] = system: Plasmodium yoelii nigeriensis; experiment: Antimalarial activity at day 28 against Plasmodium yoelii nigeriensis MDR infected Swiss mice (Mus musculus) at 100 mg/kg peroral dose for 7 days; format: functional; conditions: route oral
[13] = system: Plasmodium yoelii nigeriensis; experiment: Antimalarial activity as reduced parasitaemia after 28 days against Plasmodium yoelii nigeriensis MDR infected Swiss mice (Mus musculus) at 100 mg/kg peroral dose over 4 days; format: functional; set-up: scale not given: the % may be the effect or the level left; conditions: route oral
How it was run: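 Swiss mice of either sex (25 g) inoculated on day 0 with 1 × 10⁶ P. yoelii nigeriensis MDR parasitized cells. Groups of five mice received an aqueous suspension orally at 100 mg/kg from day 0 to day 3. Five vehicle-only mice served as controls. Parasitemia was read from tail-vein thin blood smears on days 4, 7, 14, 21 and 28, or until death.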

[14] = system: Plasmodium yoelii nigeriensis; experiment: Antimalarial activity day 28 against Plasmodium yoelii nigeriensis MDR infected Swiss mice (Mus musculus) as reduced parasitaemia at 100 mg/kg peroral dose for 7 days; format: functional; set-up: scale not given: the % may be the effect or the level left; conditions: route oral
[15] = system: Plasmodium yoelii; experiment: Antimalarial activity as reduced parasitaemia after 28 days against chloroquine-resistant Plasmodium yoelii N67 infected Swiss mice (Mus musculus) at 50 mg/kg peroral dose over 7 days; format: functional; set-up: scale not given: the % may be the effect or the level left; conditions: route oral

Molecule	Selectivity Index [1]	Activity [2] [%]	MIC [3] [µg/mL]	MIC [4] [µg/mL]	MIC [5] [µg/mL]	MIC [6] [µg/mL]	MIC [7] [µg/mL]	MIC [8] [µg/mL]	Activity [9] [%]	IC50 [10] [µg/mL]	Activity [11] [%]	Activity [12] [%]	Activity [13] [%]	Activity [14] [%]	Activity [15] [%]
Cc1cc(NC(=O)CN2CCN(C)CC2)c2cc(NC(=O)Nc3ccc(Cl)c(C(F)(F)F)c3)ccc2n1	53.4	11	1.56 (≈ 2.92 µM)	3.1 (≈ 5.79 µM)	12.5 (≈ 23.4 µM)	1.56 (≈ 2.92 µM)	0.5 (≈ 0.935 µM)	6.25 (≈ 11.7 µM)	2.28	0.0182 (≈ 0.034 µM)					
CCN1CCN(CC(=O)Nc2cc(C)nc3ccc(NC(=O)Nc4cc(Cl)cc(Cl)c4)cc23)CC1			12.5 (≈ 24.3 µM)			6.25 (≈ 12.1 µM)	0.5 (≈ 0.97 µM)	3.12 (≈ 6.05 µM)							
Cc1cc(NC(=O)c2ccco2)c2cc(NC(=O)Nc3ccc(Cl)cc3)ccc2n1	3909.5	13.2					0.5 (≈ 1.19 µM)		2.95	0.0139 (≈ 0.033 µM)					
Cc1cc(NC(=O)CN2CCN(C)CC2)c2cc(NC(=O)Nc3cccc(Cl)c3)ccc2n1	549.7						0.25 (≈ 0.535 µM)			0.013 (≈ 0.0278 µM)	18.8	50			
Cc1cc(NC(=O)CN2CCN(C)CC2)c2cc(NC(=O)Nc3cc(Cl)cc(Cl)c3)ccc2n1	4404.8	15.5	1.56 (≈ 3.11 µM)	3.12 (≈ 6.23 µM)			0.25 (≈ 0.499 µM)		4.78	0.0004 (≈ 0.000798 µM)					
Cc1cc(NC(=O)CN2CCN(C)CC2)c2cc(NC(=O)Nc3ccc(Br)cc3)ccc2n1			6.25 (≈ 12.2 µM)	6.25 (≈ 12.2 µM)	1.56 (≈ 3.05 µM)	6.25 (≈ 12.2 µM)	1 (≈ 1.96 µM)								
Cc1cc(NC(=O)c2ccccc2Cl)c2cc(NC(=O)Nc3cccc(Cl)c3)ccc2n1	32.1	9.77					0.5 (≈ 1.07 µM)		4.23	0.22 (≈ 0.472 µM)					
Cc1cc(NC(=O)c2ccco2)c2cc(NC(=O)Nc3ccc(C)c(Cl)c3)ccc2n1	524.7	21.1					0.5 (≈ 1.15 µM)		0.61	0.135 (≈ 0.31 µM)					
Cc1cc(NC(=O)c2cccc(Cl)c2)c2cc(NC(=O)Nc3ccc(Cl)cc3)ccc2n1			12.5 (≈ 26.9 µM)	12.5 (≈ 26.9 µM)	1.56 (≈ 3.35 µM)	6.25 (≈ 13.4 µM)	1 (≈ 2.15 µM)	3.12 (≈ 6.7 µM)		0.0144 (≈ 0.0309 µM)					
Cc1cc(NC(=O)c2ccccc2Cl)c2cc(NC(=O)Nc3cccc(C#N)c3)ccc2n1	2401.9	12.11					1 (≈ 2.19 µM)		6.05	0.0284 (≈ 0.0623 µM)					
CCN1CCN(CC(=O)Nc2cc(C)nc3ccc(NC(=O)Nc4ccc(Cl)c(Cl)c4)cc23)CC1						12.5 (≈ 24.3 µM)	0.5 (≈ 0.97 µM)	6.25 (≈ 12.1 µM)							
Cc1cc(NC(=O)c2ccco2)c2cc(NC(=O)Nc3cccc(C#N)c3)ccc2n1							0.5 (≈ 1.22 µM)			0.0004 (≈ 0.000972 µM)	0	1.84	100	91.29	
Cc1cc(NC(=O)CN2CCN(C)CC2)c2cc(NC(=O)Nc3ccc(Cl)c(Cl)c3)ccc2n1		1.5	1.56 (≈ 3.11 µM)	1.56 (≈ 3.11 µM)	6.25 (≈ 12.5 µM)		0.25 (≈ 0.499 µM)	6.25 (≈ 12.5 µM)	2.55	0.0022 (≈ 0.00439 µM)					92.9
Cc1cc(NC(=O)CN2CCN(C)CC2)c2cc(NC(=O)Nc3ccc(C)c(Cl)c3)ccc2n1		5.15	6.25 (≈ 13 µM)		> 50	12.5 (≈ 26 µM)	0.25 (≈ 0.52 µM)		1.67	0.0033 (≈ 0.00686 µM)					
Cc1cc(NC(=O)c2ccccc2)c2cc(NC(=O)Nc3cc(Cl)cc(Cl)c3)ccc2n1			0.0025 (≈ 0.00537 µM)	0.01 (≈ 0.0215 µM)	12.5 (≈ 26.9 µM)	0.04 (≈ 0.086 µM)	2 (≈ 4.3 µM)								
Cc1cc(NC(=O)CN2CCCCC2)c2cc(NC(=O)Nc3ccc(Cl)c(C(F)(F)F)c3)ccc2n1	76.5						0.25 (≈ 0.481 µM)			0.0358 (≈ 0.0689 µM)	0.27	13.83			
GENTAMICIN				3.12	6.25	25		6.25							
Cc1cc(NC(=O)c2ccccc2Cl)c2cc(NC(=O)Nc3ccc(C)c(Cl)c3)ccc2n1	205.1	5.08					1 (≈ 2.09 µM)		2.15	0.0445 (≈ 0.0928 µM)					
